Experimental data reported in article PMC7658073 (Clinical Pharmacokinetics, 2020).

Assays:
[1] = target: P-glycoprotein (Homo sapiens, UniProt P08183); test: Inhibitory potential towards P-gp; assay type: in vitro ADME
[2] = All phase I studies in healthy volunteers; assay type: in vivo, human
In short: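 Healthy male volunteers, excluding regular medication, interacting foods/beverages or supplements, and non-adherence to smoking rules. All study drugs given orally. Tolerability recorded as treatment-emergent adverse events. Non-compartmental PK: AUC0–∞ by linear-log trapezoid plus extrapolation from the terminal log-linear slope; Cmax and trough read directly. Log-transformed parameters compared by ANOVA to give geometric mean ratios with 90% CIs.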

[3] = pKa and pH-dependent solubility; assay type: physicochemical
[4] = target: T1, organic cation transporter 1 (Homo sapiens, UniProt O15245); test: Inhibitory potency towards OCT1; assay type: in vitro ADME
T1 sequence (O15245 1-554): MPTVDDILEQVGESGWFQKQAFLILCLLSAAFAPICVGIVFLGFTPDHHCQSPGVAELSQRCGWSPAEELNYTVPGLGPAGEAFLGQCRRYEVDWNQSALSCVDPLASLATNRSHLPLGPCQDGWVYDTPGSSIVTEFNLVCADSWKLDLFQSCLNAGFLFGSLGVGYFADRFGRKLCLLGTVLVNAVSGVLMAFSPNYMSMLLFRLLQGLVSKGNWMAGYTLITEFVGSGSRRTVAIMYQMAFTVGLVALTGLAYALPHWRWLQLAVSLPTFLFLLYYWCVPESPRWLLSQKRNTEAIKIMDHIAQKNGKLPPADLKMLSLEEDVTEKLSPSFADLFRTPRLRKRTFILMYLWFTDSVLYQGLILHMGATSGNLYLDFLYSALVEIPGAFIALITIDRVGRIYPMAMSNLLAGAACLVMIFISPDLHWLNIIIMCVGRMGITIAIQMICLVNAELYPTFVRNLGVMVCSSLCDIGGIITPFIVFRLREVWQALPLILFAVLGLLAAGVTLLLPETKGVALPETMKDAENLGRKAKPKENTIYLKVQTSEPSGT

[5] = serum albumin main binding component; ref data on file; cited from earlier work
[6] = Phase I DDI study with sacubitril/valsartan; assay type: in vivo, human; settings: administered with sacubitril/valsartan
[7] = Phase I DDI study with rifampicin; assay type: in vivo, human
In short: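 Non-randomized, non-blinded, fixed-sequence study in healthy men. Test compound 10 mg single oral dose, fed, alone and then with rifampicin 600 mg QD orally for 9 days (pre- and co-treatment).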

[8] = Phase I DDI study with digoxin; assay type: in vivo, human; settings: with digoxin 0.375 mg QD vs vericiguat 10 mg alone, fed
[9] = target: T2, OATP1B3 (Homo sapiens, UniProt Q9NPD5); test: Substrate properties towards OATP1B3; assay type: in vitro ADME
T2 sequence (Q9NPD5 1-702): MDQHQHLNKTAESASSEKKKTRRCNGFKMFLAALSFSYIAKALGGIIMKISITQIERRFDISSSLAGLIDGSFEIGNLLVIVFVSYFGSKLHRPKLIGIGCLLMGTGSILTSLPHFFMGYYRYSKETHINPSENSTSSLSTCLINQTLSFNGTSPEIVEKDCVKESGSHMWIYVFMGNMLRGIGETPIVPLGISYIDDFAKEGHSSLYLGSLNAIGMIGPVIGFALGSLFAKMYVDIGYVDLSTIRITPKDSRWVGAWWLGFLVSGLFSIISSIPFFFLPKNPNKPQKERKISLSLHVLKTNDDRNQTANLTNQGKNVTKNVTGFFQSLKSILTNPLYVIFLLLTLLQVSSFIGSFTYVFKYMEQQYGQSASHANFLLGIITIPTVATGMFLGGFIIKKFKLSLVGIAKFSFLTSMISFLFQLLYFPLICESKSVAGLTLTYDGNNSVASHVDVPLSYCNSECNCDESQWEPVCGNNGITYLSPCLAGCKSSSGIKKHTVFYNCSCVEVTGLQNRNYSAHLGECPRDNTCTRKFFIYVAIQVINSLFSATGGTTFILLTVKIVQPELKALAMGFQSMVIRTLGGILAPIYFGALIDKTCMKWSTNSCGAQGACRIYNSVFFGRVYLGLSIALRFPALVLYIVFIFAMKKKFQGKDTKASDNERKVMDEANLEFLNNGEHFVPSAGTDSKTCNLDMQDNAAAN

[10] = target: T3, UGT1A6 (Homo sapiens, UniProt P19224); test: Inhibitory potency towards UGT isoforms: UGT1A6; assay type: in vitro ADME
T3 sequence (P19224 27-532): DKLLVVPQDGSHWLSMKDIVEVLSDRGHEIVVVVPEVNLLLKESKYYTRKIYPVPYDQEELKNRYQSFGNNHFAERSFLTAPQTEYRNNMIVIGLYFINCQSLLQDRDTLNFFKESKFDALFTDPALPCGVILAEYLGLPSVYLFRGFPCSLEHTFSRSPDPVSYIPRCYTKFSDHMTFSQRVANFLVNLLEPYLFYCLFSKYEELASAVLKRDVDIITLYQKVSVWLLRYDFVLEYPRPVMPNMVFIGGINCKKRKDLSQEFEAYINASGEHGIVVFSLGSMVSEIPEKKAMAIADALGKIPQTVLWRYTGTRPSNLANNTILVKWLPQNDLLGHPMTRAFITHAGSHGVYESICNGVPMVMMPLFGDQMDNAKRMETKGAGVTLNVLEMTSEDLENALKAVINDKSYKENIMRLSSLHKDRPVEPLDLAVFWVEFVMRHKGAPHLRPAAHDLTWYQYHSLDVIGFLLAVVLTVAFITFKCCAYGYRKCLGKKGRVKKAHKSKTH

[11] = target: T2, OATP1B3; test: Inhibitory potency towards OATP1B3; assay type: in vitro ADME
[12] = with rifampicin 600 mg QD vs vericiguat 10 mg SD alone, fed

Chain of P-glycoprotein (P08183 whole entry): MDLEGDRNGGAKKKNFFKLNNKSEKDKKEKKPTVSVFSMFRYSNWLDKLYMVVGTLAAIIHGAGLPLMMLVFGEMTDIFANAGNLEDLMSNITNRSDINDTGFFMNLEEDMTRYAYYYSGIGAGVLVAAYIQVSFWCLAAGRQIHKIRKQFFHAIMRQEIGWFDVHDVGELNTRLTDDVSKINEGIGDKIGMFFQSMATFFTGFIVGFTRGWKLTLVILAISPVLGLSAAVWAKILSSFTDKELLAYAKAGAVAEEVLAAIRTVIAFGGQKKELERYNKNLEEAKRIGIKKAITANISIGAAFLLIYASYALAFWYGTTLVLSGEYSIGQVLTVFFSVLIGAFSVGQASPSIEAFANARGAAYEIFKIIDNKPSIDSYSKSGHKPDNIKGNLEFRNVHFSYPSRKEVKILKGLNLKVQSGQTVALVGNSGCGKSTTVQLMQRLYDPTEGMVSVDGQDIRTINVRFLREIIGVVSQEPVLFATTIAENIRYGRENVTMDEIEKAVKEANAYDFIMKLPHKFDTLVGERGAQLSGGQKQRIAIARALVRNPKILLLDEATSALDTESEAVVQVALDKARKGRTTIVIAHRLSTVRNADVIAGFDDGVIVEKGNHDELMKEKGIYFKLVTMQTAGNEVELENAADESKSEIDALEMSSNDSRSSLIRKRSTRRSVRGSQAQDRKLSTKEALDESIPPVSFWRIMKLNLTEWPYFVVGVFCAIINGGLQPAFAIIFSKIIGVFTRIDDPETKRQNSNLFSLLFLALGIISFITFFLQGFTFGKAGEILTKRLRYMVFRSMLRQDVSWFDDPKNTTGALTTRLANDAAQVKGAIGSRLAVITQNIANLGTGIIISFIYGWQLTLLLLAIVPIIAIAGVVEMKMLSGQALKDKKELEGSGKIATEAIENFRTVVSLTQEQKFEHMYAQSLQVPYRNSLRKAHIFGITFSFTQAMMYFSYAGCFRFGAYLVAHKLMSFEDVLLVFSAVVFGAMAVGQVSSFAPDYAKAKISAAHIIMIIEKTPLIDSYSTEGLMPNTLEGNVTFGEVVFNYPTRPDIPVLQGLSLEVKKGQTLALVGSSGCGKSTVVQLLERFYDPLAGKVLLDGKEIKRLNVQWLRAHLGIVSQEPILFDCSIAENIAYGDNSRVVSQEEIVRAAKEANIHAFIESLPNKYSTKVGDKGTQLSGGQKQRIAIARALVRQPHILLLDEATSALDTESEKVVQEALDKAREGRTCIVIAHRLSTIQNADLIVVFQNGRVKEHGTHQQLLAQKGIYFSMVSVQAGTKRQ

With `COC(=O)Nc1c(N)nc(-c2nn(Cc3ccccc3F)c3ncc(F)cc23)nc1N` [Vericiguat] as the compound, how does the IC50 [1] read?
Its IC50 is over 100 µM.

And the “Changes in vericiguat exposure in the phase I DDI studies” value ([2]; all ten DDI studies)?
Its value is at most 30%.

And the Tolerability ([2]; healthy volunteers, all phase I studies)?
The Tolerability was “generally well tolerated”.

What about the “pH dependence of solubility” value [3] of the same compound?
Its value is “lower in neutral conditions compared with acidic conditions”.

What about the pKa [3] of the same compound?
Its pKa is 4.7.

And the IC50 [4]?
Its IC50 is over 50 µM.

And the Plasma protein binding [5]?
The Plasma protein binding was “approximately 98%”.

What about the “Decrease in AUC0–24 of vericiguat” value [6] of the same compound?
The value was “about 7%”.

What about the “Decrease in Cmax of vericiguat” value [6] of the same compound?
The value was about 9%.

And the “Decrease in Cmax of vericiguat” value ([7]; pre- and co-treatment with rifampicin)?
Its value is 9%.

What about the “Decrease in AUC of vericiguat” value ([7]; pre- and co-treatment with rifampicin 600 mg once daily) of the same compound?
The value was 29%.

What about the “AUC of vericiguat, point estimate of treatment ratio” value [7, 12] of the same compound?
The value was 0.713.

And the “Cmax of vericiguat, point estimate of treatment ratio” value [7, 12]?
Its value is 0.914.

And the “AUC of vericiguat, point estimate of treatment ratio” value [8]?
Its value is 0.980.

What about the “Cmax of vericiguat, point estimate of treatment ratio” value [8] of the same compound?
The value was 1.009.

And the “Substrate of OATP1B3” value [9]?
The value was “not a substrate”.

And the IC50 [10]?
The IC50 was over 50 µM.

What about the IC50 [11] of the same compound?
The IC50 was about 30 µM.
